Reference: ChEMBL document CHEMBL1817562, “Docking and SAR studies of D- and L-isofagomine isomers as human β-glucocerebrosidase inhibitors” (Bioorg Med Chem, 2011)

Assays:
[1] = species: Rattus norvegicus; conditions: 1000 uM
[2] = test system: Penicillium decumbens; experiment: Inhibition of Penicillium decumbens alpha-L-rhamnosidase assessed as production of p-nitrophenol at 1000 uM by spectrophotometry
In short: (§1)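 p-Nitrophenyl glycoside matched to each enzyme, 2 mM, with enzyme at that enzyme's optimum pH: Penicillium decumbens α-L-rhamnosidase pH 4.0, bovine liver β-galactosidase pH 6.8, coffee bean α-galactosidase pH 6.5, jack bean α-mannosidase pH 4.5, snail β-mannosidase pH 4.5. Stopped with 400 mM Na2CO3; released p-nitrophenol read at 400 nm.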

[3] = target: T1, Lysosomal acid glucosylceramidase (Homo sapiens) (UniProt P04062); conditions: 1000 uM
T1 sequence (whole entry): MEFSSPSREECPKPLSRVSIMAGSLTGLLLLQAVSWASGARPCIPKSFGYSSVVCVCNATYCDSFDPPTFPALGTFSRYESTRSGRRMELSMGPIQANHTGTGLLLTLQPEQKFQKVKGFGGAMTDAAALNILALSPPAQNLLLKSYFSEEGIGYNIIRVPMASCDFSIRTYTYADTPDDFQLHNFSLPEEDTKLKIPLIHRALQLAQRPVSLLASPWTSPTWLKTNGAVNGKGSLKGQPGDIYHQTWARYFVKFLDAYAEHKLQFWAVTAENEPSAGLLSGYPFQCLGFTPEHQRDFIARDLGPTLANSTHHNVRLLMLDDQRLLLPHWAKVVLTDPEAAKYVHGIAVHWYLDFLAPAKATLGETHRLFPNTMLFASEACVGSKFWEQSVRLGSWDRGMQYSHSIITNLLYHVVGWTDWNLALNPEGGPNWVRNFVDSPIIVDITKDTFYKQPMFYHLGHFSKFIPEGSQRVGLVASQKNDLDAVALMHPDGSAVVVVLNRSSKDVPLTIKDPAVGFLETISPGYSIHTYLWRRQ

[4] = test system: Canavalia ensiformis; experiment: Inhibition of jack beans alpha-mannosidase assessed as production of p-nitrophenol at 1000 uM by spectrophotometry
In short: as §1

[5] = test system: Oryza sativa; conditions: 1000 uM
[6] = test system: Helix pomatia; experiment: Inhibition of snail beta-mannosidase assessed as production of p-nitrophenol at 1000 uM by spectrophotometry
In short: as §1

[7] = target: Lactase/phlorizin hydrolase (Rattus norvegicus, UniProt Q02401); experiment: Inhibition of rat intestinal lactase assessed as production of p-nitrophenol by spectrophotometry
Sequence of Lactase/phlorizin hydrolase (Q02401 868-1928 limits assumed): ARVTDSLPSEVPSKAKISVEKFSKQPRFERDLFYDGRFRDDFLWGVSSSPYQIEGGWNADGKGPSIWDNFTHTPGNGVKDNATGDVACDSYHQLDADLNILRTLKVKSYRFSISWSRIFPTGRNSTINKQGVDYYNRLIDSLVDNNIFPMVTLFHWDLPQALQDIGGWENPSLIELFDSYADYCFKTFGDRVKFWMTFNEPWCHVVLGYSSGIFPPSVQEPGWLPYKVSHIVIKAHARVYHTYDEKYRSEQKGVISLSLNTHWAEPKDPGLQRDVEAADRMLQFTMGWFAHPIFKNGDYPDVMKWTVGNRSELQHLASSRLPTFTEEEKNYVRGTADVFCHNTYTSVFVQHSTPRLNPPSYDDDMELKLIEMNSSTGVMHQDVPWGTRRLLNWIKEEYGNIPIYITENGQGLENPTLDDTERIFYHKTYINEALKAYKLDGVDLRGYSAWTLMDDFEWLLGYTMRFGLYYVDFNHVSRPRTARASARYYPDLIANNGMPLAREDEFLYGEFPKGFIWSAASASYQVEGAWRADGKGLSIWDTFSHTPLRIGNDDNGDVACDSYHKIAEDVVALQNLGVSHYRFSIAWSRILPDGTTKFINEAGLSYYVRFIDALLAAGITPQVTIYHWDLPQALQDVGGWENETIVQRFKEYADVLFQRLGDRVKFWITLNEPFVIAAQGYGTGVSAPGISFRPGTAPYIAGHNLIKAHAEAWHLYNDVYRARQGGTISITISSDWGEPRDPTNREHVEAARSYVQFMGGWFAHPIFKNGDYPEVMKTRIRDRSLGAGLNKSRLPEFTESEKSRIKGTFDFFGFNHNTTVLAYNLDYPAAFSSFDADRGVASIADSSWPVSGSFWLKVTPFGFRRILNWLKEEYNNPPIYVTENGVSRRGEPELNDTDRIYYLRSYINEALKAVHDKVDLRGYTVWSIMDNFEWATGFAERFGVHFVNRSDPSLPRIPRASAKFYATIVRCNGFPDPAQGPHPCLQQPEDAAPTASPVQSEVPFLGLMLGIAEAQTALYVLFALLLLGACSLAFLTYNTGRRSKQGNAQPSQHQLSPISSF

[8] = species: Rattus norvegicus; experiment: Inhibition of rat intestinal cellobiase assessed as production of p-nitrophenol at 1000 uM by spectrophotometry
[9] = target: Sucrase-isomaltase, intestinal (Rattus norvegicus) (UniProt P23739); conditions: 1000 uM
Sequence of Sucrase-isomaltase, intestinal (Rattus norvegicus) (P23739 1-1013 limits assumed): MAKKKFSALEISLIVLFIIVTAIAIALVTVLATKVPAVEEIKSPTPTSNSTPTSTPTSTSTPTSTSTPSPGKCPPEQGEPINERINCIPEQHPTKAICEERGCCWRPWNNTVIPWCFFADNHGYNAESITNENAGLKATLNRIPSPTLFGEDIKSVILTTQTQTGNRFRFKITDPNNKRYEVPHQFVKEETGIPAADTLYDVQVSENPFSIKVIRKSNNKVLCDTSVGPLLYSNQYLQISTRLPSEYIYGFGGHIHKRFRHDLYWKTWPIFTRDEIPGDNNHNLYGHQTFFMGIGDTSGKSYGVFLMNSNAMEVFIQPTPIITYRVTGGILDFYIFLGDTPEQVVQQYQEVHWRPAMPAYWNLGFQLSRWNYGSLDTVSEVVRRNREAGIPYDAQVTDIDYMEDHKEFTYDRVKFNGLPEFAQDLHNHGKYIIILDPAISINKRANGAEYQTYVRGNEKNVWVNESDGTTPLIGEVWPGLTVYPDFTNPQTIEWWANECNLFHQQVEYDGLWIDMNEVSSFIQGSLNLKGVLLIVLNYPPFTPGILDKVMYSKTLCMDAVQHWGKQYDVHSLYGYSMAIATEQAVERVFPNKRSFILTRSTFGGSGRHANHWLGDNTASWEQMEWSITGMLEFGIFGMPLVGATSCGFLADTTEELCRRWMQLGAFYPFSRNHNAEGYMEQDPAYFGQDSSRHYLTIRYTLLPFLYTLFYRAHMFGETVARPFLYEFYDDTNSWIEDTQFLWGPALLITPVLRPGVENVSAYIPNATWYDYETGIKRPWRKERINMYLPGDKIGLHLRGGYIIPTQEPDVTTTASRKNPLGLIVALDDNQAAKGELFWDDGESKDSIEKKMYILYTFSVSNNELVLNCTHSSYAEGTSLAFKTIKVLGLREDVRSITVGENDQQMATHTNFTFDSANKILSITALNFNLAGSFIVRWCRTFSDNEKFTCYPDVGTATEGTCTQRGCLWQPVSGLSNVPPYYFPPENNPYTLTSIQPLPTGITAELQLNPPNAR
Sequence of Sucrase-isomaltase, intestinal (Rattus norvegicus) (P23739 1014-1841 limits assumed): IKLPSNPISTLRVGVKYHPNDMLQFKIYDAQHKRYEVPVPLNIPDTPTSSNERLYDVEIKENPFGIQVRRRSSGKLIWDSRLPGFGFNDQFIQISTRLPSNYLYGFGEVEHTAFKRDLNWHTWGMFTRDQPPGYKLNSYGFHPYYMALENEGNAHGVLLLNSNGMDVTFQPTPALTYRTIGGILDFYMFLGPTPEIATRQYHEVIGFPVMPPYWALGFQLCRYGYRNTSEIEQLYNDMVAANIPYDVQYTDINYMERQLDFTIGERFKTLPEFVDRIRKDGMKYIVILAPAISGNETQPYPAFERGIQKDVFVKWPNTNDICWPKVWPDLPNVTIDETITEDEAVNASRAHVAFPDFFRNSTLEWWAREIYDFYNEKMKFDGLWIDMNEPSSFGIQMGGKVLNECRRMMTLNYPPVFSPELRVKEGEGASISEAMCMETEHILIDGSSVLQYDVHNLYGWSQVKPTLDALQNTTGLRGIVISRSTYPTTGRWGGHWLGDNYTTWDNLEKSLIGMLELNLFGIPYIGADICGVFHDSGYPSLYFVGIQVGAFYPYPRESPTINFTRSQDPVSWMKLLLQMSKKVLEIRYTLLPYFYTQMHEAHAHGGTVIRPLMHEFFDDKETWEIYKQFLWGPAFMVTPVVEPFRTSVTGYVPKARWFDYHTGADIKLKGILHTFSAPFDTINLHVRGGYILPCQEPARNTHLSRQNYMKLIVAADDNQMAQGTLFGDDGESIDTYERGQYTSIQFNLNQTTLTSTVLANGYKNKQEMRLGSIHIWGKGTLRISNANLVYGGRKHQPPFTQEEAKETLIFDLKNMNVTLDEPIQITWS

[10] = target: T2, Glucosylceramidase (Bos taurus) (UniProt Q2KHZ8); experiment: Inhibition of bovine liver beta-glucosidase assessed as production of p-nitrophenol using p-nitrophenyl glycoside as substrate at 1000 uM by spectrophotometry
T2 sequence (whole entry): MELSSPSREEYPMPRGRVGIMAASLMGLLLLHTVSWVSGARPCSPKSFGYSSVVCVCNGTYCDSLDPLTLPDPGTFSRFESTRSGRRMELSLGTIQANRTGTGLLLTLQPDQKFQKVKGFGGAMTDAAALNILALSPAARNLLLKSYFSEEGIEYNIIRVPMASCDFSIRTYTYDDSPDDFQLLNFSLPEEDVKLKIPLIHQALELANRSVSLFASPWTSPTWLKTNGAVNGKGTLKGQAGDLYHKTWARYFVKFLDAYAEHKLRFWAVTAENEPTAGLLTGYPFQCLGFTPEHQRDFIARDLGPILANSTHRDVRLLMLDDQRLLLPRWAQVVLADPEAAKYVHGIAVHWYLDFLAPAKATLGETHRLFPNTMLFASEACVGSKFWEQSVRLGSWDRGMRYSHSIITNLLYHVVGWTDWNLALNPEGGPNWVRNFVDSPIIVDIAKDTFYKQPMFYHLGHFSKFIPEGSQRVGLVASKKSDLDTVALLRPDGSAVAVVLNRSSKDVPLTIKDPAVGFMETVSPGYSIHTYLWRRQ

[11] = test system: Prunus dulcis; conditions: 1000 uM
[12] = target: T3, Tissue alpha-L-fucosidase (Bos taurus) (UniProt Q2KIM0); conditions: 1000 uM
T3 sequence (whole entry): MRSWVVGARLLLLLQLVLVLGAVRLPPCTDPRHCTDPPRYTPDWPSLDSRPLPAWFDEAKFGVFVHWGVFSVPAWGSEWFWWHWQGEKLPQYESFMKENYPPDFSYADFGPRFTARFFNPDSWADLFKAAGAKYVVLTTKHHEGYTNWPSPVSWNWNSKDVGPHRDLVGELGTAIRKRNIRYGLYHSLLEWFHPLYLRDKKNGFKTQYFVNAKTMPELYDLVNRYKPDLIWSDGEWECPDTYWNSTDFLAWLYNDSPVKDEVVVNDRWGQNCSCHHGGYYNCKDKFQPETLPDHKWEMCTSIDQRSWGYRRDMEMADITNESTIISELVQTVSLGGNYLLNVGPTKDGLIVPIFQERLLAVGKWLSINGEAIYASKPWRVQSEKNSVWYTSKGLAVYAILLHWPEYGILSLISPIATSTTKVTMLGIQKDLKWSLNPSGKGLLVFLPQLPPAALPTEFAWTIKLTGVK

[13] = test system: Coffea; experiment: Inhibition of coffee beans alpha-galactosidase assessed as production of p-nitrophenol at 1000 uM by spectrophotometry
In short: as §1

[14] = target: Sucrase-isomaltase, intestinal (Rattus norvegicus) (UniProt P23739); conditions: 1000 uM; remark: listed apart in the source
[15] = target: T4, Beta-galactosidase (Bos taurus) (UniProt Q58D55); experiment: Inhibition of bovine liver beta-galactosidase assessed as production of p-nitrophenol at 1000 uM by spectrophotometry
T4 sequence (whole entry): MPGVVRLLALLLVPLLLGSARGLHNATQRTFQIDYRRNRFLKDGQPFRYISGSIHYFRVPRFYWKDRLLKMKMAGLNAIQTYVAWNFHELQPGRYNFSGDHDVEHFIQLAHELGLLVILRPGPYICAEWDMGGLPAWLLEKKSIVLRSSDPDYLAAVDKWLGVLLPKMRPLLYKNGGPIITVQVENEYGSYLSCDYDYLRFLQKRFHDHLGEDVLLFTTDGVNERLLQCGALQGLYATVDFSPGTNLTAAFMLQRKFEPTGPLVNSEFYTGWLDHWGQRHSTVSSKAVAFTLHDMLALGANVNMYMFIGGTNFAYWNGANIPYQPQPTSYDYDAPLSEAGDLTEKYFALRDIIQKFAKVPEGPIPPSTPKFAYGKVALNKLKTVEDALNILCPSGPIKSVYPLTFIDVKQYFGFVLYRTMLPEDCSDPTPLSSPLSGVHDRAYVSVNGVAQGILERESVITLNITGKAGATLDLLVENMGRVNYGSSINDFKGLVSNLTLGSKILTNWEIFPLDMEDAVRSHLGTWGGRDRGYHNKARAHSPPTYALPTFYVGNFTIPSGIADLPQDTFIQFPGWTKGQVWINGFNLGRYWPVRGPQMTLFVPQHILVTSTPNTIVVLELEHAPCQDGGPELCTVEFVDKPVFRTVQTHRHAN
In short: as §1

[16] = Inhibition of almond beta-glucosidase assessed as production of p-nitrophenol using p-nitrophenyl glycoside as substrate by spectrophotometry
[17] = Inhibition of rat intestinal cellobiase assessed as production of p-nitrophenol by spectrophotometry
[18] = target: Lactase/phlorizin hydrolase (Rattus norvegicus) (UniProt Q02401); conditions: 1000 uM
Sequence of Lactase/phlorizin hydrolase (Rattus norvegicus) (Q02401 868-1928 limits assumed): as the sequence (Q02401 868-1928 limits assumed) above

[19] = Inhibition of rice alpha-glucosidase assessed as production of D-glucose using maltose as substrate after 10 to 30 mins by spectrophotometry; design: species or system Oryza sativa
In short: (§2)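 Enzymes were rice α-glucosidase at pH 5.0 and rat small-intestine brush border membranes (Kessler method) at pH 5.8. Each reaction contained 25 mM maltose and enzyme and was incubated 10–30 min at 37 °C. Reactions were stopped by heating at 100 °C for 3 min, then centrifuged. Released D-glucose was measured with a glucose test reagent by absorbance at 505 nm.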

[20] = Inhibition of rat intestinal maltase assessed as production of D-glucose using maltose as substrate after 10 to 30 mins by spectrophotometry
In short: as §2

| SMILES | inhibition [1] [%] | inhibition [2] [%] | inhibition [3] [%] | inhibition [4] [%] | inhibition [5] [%] | inhibition [6] [%] | IC50 [7] [µM] | inhibition [8] [%] | inhibition [9] [%] | inhibition [10] [%] | inhibition [11] [%] | inhibition [12] [%] | inhibition [13] [%] | inhibition [14] [%] | inhibition [15] [%] | IC50 [16] [µM] | IC50 [17] [µM] | inhibition [18] [%] | IC50 [19] [µM] | IC50 [20] [µM] |
| --- | --- | --- | --- | --- | --- | --- | --- | --- | --- | --- | --- | --- | --- | --- | --- | --- | --- | --- | --- | --- |
| OC[C@@H]1CNC[C@@H](O)[C@H]1O | < 50 | < 50 | < 50 | < 50 | < 50 | < 50 | 469 | < 50 | < 50 | < 50 | < 50 | < 50 | < 50 | < 50 | < 50 |  |  |  |  |  |
| OC[C@H]1CNC[C@H](O)[C@@H]1O | < 50 | < 50 |  | < 50 | < 50 | < 50 | 52 |  | < 50 | < 50 |  | < 50 | < 50 | < 50 | < 50 | 443 | 334 |  |  |  |
| OC[C@H]1NCC[C@H](O)[C@H]1O | < 50 | < 50 | < 50 | < 50 | < 50 | < 50 |  | < 50 |  | < 50 | < 50 | < 50 | < 50 |  | < 50 |  |  | < 50 |  |  |
| OC[C@H]1NCC[C@H](O)[C@@H]1O | < 50 | < 50 | < 50 | < 50 |  | < 50 | 4.3 |  | < 50 |  |  | < 50 | < 50 | < 50 |  | 120 | 39 |  | 120 |  |
| OC[C@@H]1NCC[C@H](O)[C@H]1O | < 50 | < 50 | < 50 | < 50 | < 50 | < 50 |  | < 50 | < 50 | < 50 | < 50 | < 50 | < 50 | < 50 | < 50 |  |  | < 50 |  |  |
| OC[C@@H]1NCC[C@H](O)[C@@H]1O | < 50 | < 50 | < 50 | < 50 | < 50 | < 50 |  | < 50 | < 50 | < 50 | < 50 | < 50 | < 50 | < 50 | < 50 |  |  | < 50 |  |  |
| OC[C@@H]1NC[C@@H](O)[C@H](O)[C@H]1O |  | < 50 |  | < 50 |  | < 50 |  | < 50 |  | < 50 |  |  | < 50 |  |  | 980 |  |  | 4.3 | 28 |
| OC[C@@H]1NCC[C@@H](O)[C@@H]1O |  | < 50 | < 50 | < 50 |  | < 50 |  | < 50 | < 50 | < 50 | < 50 | < 50 | < 50 | < 50 | < 50 |  |  | < 50 | 980 | 668 |
| OC[C@H]1CNC[C@H](O)[C@H]1O | < 50 | < 50 | < 50 | < 50 | < 50 | < 50 | 211 |  | < 50 | < 50 | < 50 | < 50 | < 50 | < 50 | < 50 |  | 912 |  |  |  |
